From PubChem
CHOP inh – inhibitors of CHOP promoter induction, primary screen, cell-based, unfolded protein response, luciferase reporter. CHO-K1 CHOP-promoter luciferase, tunicamycin-induced, 15-18 h. inhibition, % at 10 µM. hit rate 3.8% among 220,000. AID 2732, 2010;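 active means compounds that reduced the stress-induced luciferase reporter signal by more than about 70% of percent inhibition, limit read from the data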;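 further: 0% = tunicamycin plus vehicle and 100% = wells without tunicamycin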
Lmaj promast – Leishmania major promastigote growth inhibition, primary screen. Leishmania major promastigotes, resazurin fluorescence viability. inhibition, % at 10 µM. hit rate 9% among 200,000; in the data active means inhibition above about 50%;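 further: promastigotes grown with compound for 44 hours at 28 °C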
UPR XBP1 act – activators of adaptive XBP1 UPR arm, primary screen, cell-based, CHO-XBP1 luciferase reporter, luminescence, uHTS | AID 463104, 2010 | hit rate 0.33% among 330,000 | IRE1-XBP1 UPR activation; percent of tunicamycin response, DMSO as zero | activation, % at 20 µM;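 active means versus positive control, 20 µM dose yields 30% or more activation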;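 further: 100% = tunicamycin at 10 µg/mL and 0% = DMSO only wells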
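Material: CHO cell line with stable XBP1 luciferase reporter; buffer or medium: F12 medium containing 10% fetal bovine serum; compound: single point, 20 µM final compound, 1% DMSO; incubation: 6 h treatment, 37 °C; measured by: glow luminescence from Steady-Glo reagent; evaluation: activation, % of tunicamycin; control set: tunicamycin high, DMSO low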
T cruzi repl – inhibitors of intracellular T. cruzi growth, primary screen, luminescence, NIH3T3 host cells. T. cruzi beta-gal in NIH3T3, 90 h. inhibition, % (concentration not given with the values). hit rate 1.4% among 300,000. AID 1885, 2009;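 active means mean inhibition across valid replicates above about 55%, limit read from the data; inconclusive means mean below that limit but half or more replicates reach it; inactive means mean below it, under half of replicates reach it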;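 further: signal also drops with host cell toxicity which is not excluded here; 0% = plate median of DMSO wells and 100% = zero luminescence signal; higher percent means less beta-gal luminescence so fewer parasites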
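compound dosing = single 50 nL compound addition per well in DMSO | material = NIH/3T3 host cells with β-galactosidase reporter T. cruzi | input = 5,000 host fibroblasts per well | timing = ≥90 h infection period, 3 h prior cell attachment | read-out basis = percent inhibition of parasite-derived β-gal signal | detection = GalScreen β-gal luminescence, detergent lysis, 60 min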
UPR CHOP act – activators of apoptotic CHOP UPR arm, primary screen, cell-based, CHO-CHOP luciferase reporter, luminescence, uHTS. UPR activation; percent of tunicamycin response over DMSO baseline. activation, % at 10 µM. hit rate 0.34% among 330,000;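 active means at 10 µM dose, activation of 40% or more, normalized to positive control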;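 further: 100% = tunicamycin at 10 µg/mL and 0% = DMSO alone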
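Assay system: CHO cells with stable CHOP pathway luciferase reporter; Buffer or medium: F12 plus 10% serum; Times: 16-18 h cell attachment, then 6 h compound exposure, 37 °C; Signal: luciferase luminescence; Read-out basis: percent activation relative to tunicamycin control; Control set: tunicamycin high control, DMSO low control.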
Dynein transport – inhibitors of GR-EGFP nuclear translocation, primary screen, dynein cargo transport inhibitor project, imaging, high-content, 3617.4 mouse cells; test concentration mostly 20 µM; stimulated with dexamethasone, 1 µM; hits give low values; z-score, hits read low; hit rate 0.47% among 220,000;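 active means plate z-score of nuclear minus cytoplasmic receptor signal below a set negative limit, without overly bright fluorescence or cell loss, cut at about -3.5 in these data, passing the limit was not always enough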;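 further: z-score of nuclear minus cytoplasmic ring GR-EGFP intensity difference per well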
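medium = tetracycline-free induction medium containing charcoal-stripped FBS | probe or stimulus = dexamethasone, 1.0 µM final | timing = 48 h induction, then 1 h compound, then 30 min agonist, 37 °C | detection = automated 10x imaging of fixed Hoechst-stained cells | read-out basis = nuclear versus cytoplasmic GR-EGFP signal, averaged per well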
Active calls of the source: *; ? = inconclusive; · = no result given. Shown is part of a subset that was picked to be rich in hits.

SMILES	CHOP inh	Lmaj promast	UPR XBP1 act	T cruzi repl	UPR CHOP act	Dynein transport
CCn1c(NC(=O)c2ccc(F)cc2)c2ccccc2nc1=O	10	3	-1	-33	-1	·
Cc1cc2cc(CN3C(=O)c4ccccc4C3=O)ccc2n1C	11	-3	-4	83*	0	-0.67
CCn1cc(C(=O)Nc2ccc3c(c2)OCCO3)c2cc(OC)c(OC)cc2c1=O	24	51*	-2	-14	-2	3.7
CC1CCN(S(=O)(=O)c2ccc(S(=O)(=O)N3CCCN(Cc4ccccc4)C3)cc2)CC1	·	86*	·	·	·	0.13
CCCCN(C(=O)c1ccncc1)c1c(N)n(CCC)c(=O)[nH]c1=O	·	·	-1	·	-2	·
CCCCOC(=O)Nc1nnc(C(C)C)s1	-11	-3	0	64*	2	-0.11
CCOc1cc(/C=N/NC(=O)C(=O)NCCCOC(C)C)cc(Br)c1O	13	70*	-1	-22	2	0.47
COc1ccccc1/C=C\C=N\n1c(-c2ccc(Cl)cc2)n[nH]c1=S	89*	-3	4	-3	1	-0.33
CCn1ccnc1CN(C)Cc1cn(-c2ccc(C)cc2)nc1-c1ccc(F)cc1	75*	100*	0	48	2	-0.82
NC(=O)CSc1nnc(NC(=O)c2ccc(S(=O)(=O)N3CCOCC3)cc2)s1	·	·	-1	-10	0	·
COc1ccc(C)cc1NC(=O)NNC(=O)C(C)Oc1ccc([N+](=O)[O-])cc1 (stereo not drawn)	·	·	-3	-4	2	·
O=C(NCC(=O)N1CCN(c2ccccc2F)CC1)c1ccc(Br)o1	·	·	-1	-15	1	·
O=C(N/N=C/c1ccc2cccc(OCc3ccccc3)c2n1)c1ccc(Br)cc1	31	75*	2	0	1	-1.5
CCSc1nnnn1-c1ccccc1	1	-4	4	3	-1	0.57
CC(=O)c1c(C)nc2ccccc2c1N	7	96*	1	0	1	1
COc1ccc(OCC(=O)N/N=C(\C)c2ccc(-n3ccnc3)cc2)cc1	2	20	0	7	2	-0.38
O=C(NC(=S)Nc1ccc2c(c1)C(=O)c1ccccc1C2=O)c1ccc(F)cc1	-14	-4	41*	-14	15	-0.27
COc1ccc(OC)c(N/C(C)=C/C(=O)c2ccncc2)c1	·	·	0	-5	0	·
Cc1ccc(S(=O)(=O)N/N=C/c2ccc(OS(=O)(=O)c3ccc(C)c([N+](=O)[O-])c3)cc2)cc1	80*	9	-1	·	3	0.72
Cc1ccc(NC(=O)C(C)Sc2nc(=O)cc(N)n2-c2ccccc2)cc1 (stereo not drawn)	73*	-1	0	-20	-1	-0.11
Cc1cccc(OCCCCCn2ccnc2)c1C	49	99*	-3	52	-2	-0.89
CCOC(=O)c1cnc2c(-c3ccccc3)c(C)nn2c1N	32	-4	2	7	3	-0.49
COc1ccc(C)cc1Cn1nnc2ccccc21	·	·	0	-9	-1	·
CCCOc1ccc2ccccc2c1/C=N/n1c(C)nnc1-n1nc(C)cc1C	·	51*	-4	3	-1	-0.9
S=c1[nH]nc(C2CCCCC2)n1/N=C/c1ccc(Br)s1	95*	-6	3	9	-3	-0.13
SMILES	CHOP inh	Lmaj promast	UPR XBP1 act	T cruzi repl	UPR CHOP act	Dynein transport
CCCCNCCOc1ccccc1-c1ccccc1	26	97*	0	12	0	-0.69
Cc1ccc(NC(=O)CN2C(=O)NC(C)(C3CC3)C2=O)cc1S(=O)(=O)N1CCCCC1 (stereo not drawn)	·	·	0	·	0	·
C[n+]1c2n(c3ccccc31)N=C(c1ccc(-c3ccccc3)cc1)CS2	47	100*	16	60*	13	2.4
CCc1ccn2cc(-c3cc(-c4ccccc4)no3)nc2c1	77*	·	-9	-19	-9	-1.1
COC(=O)N/N=C/c1c(C)nn(-c2cccc(Cl)c2)c1Cl	-1	26	1	-2	5	-0.8
O=C(CC(C(=O)N1CCc2ccccc21)n1ccnc1)NCc1ccccc1 (stereo not drawn)	5	100*	-2	23	1	0.34
Cc1ccc(S(=O)(=O)c2c(C)nn(-c3ccccc3)c2OC(=O)c2ccco2)cc1	103*	-9	-1	-11	-1	-0.31
CCn1c(O)c(C=Nc2ccccc2)sc1=S	-9	-2	-1	7	4	0.38
C=CCn1c(=O)c2c3c(sc2n2c(Nc4ccccc4)nnc12)CCCC3	66	52*	1	36	1	-0.12
CC(C)C(OC(=O)c1nsc(Cl)c1Cl)C(=O)NCC1CCCO1 (stereo not drawn)	·	·	-3	-7	1	·
CN(Cc1ccco1)Cc1ccc(O)c2ncccc12	·	·	1	·	0	·
CCCNc1nc2c(c(=O)n(C)c(=O)n2C)n1Cc1cccc(C)c1	·	5	-1	-46	2	-0.6
Cc1ccc(/C=C/C(=O)N2CCc3ccccc3C2)cc1	72*	1	2	-2	3	0.45
Cn1cnnc1Sc1ccc(C(=O)OCC(=O)Nc2cc(Cl)cc(Cl)c2)cc1[N+](=O)[O-]	27	-4	-2	-10	-2	-0.013
Cc1ccc(CS(=O)Cc2ccc(C(=O)N3CCN(c4ccc(F)cc4)CC3)o2)cc1 (stereo not drawn)	·	·	-4	10	-1	·
CCOc1ccc(NC(=S)N2CCN(C/C=C/c3ccccc3)CC2)cc1	25	90*	-5	12	3	1.1
Cc1nn(-c2ccccc2)c(Cl)c1/C=C(\C#N)C(=O)NC(C)C	-12	100*	1	1	-1	-0.85
CCN(CC)C(=O)C(C)OC(=O)COc1ccc(Cl)cc1Cl (stereo not drawn)	36	58*	-4	-5	1	2
